Activity calls are given as the source filed them. No cut-off for these calls is given here.
Assays:
[1] = test system: Jurkat; experiment: Cytotoxicity against human Jurkat cells assessed as reduction in cell viability after 72 hrs by MTT assay; assay type: functional, cell-based
[2] = test system: K562; experiment: Induction of apoptosis in human K562 cells assessed as increase in caspase 3 expression level by Western blot analysis; assay type: functional, cell-based
Method in brief: (§1)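 Western blot of treated K562 cells for Bcl-2, Bax, activated caspase 3 and cleaved PARP (85 kDa fragment). Blots developed by ECL, with band expression quantified by densitometry against an untreated control sample.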

[3] = test system: K562; experiment: Induction of apoptosis in human K562 cells assessed as total viable cells by Annexin V-FITC/propidium iodide staining based flow cytometry (reference value: 92.45%); assay type: functional
[4] = test system: K562; experiment: Cell cycle arrest in human K562 cells assessed as total cell levels at M4 phase at IC50 after 72 hrs by propidium iodide staining based flow cytometry (reference value: 0.50%); assay type: functional
[5] = test system: K562; experiment: Cell cycle arrest in human K562 cells assessed as total cell levels at G0/G1 phase at IC50 after 72 hrs by propidium iodide staining based flow cytometry (reference value: 39.97%); assay type: functional
[6] = test system: K562; experiment: Induction of apoptosis in human K562 cells assessed as gated late apoptotic cells by Annexin V-FITC/propidium iodide staining based flow cytometry (reference value: 0.88%); assay type: functional
[7] = test system: HL-60; experiment: Cytotoxicity against human HL60 cells assessed as reduction in cell viability after 72 hrs by MTT assay; assay type: functional, cell-based; details: HL-60, 72 h
[8] = test system: MDA-MB-231; experiment: Cytotoxicity against human MDA-MB-231 cells assessed as reduction in cell viability after 72 hrs by MTT assay; assay type: functional, cell-based; details: MDA-MB-231, 72 h
[9] = test system: K562; experiment: Cell cycle arrest in human K562 cells assessed as total cell levels at G2/M phase at IC50 after 72 hrs by propidium iodide staining based flow cytometry (reference value: 14.31%); assay type: functional
[10] = test system: MRC5; experiment: Cytotoxicity against human MRC5 cells assessed as reduction in cell viability after 72 hrs by MTT assay; assay type: cell-based; details: MRC5, 72 h
[11] = test system: K562; experiment: Induction of apoptosis in human K562 cells assessed as increase in Bax expression level by Western blot analysis; assay type: functional, cell-based; method in brief: as §1
[12] = test system: K562; experiment: Cytotoxicity against human K562 cells assessed as reduction in cell viability after 72 hrs by MTT assay; assay type: functional, cell-based; details: K562, 72 h
[13] = test system: K562; experiment: Cell cycle arrest in human K562 cells assessed as accumulation at S phase at IC50 after 72 hrs by propidium iodide staining based flow cytometry (reference value: 41.03%); assay type: functional
[14] = test system: HeLa; experiment: Cytotoxicity against human HeLa cells assessed as reduction in cell viability after 72 hrs by MTT assay; assay type: functional, cell-based
[15] = test system: K562; experiment: Induction of apoptosis in human K562 cells assessed as gated early apoptotic cells by Annexin V-FITC/propidium iodide staining based flow cytometry (reference value: 3.18%); assay type: functional
[16] = test system: MCF7; experiment: Cytotoxicity against human MCF7 cells assessed as reduction in cell viability after 72 hrs by MTT assay; assay type: functional, cell-based; details: MCF7, 72 h
[17] = test system: K562; experiment: Induction of apoptosis in human K562 cells assessed as specific necrosis by Annexin V-FITC/propidium iodide staining based flow cytometry; assay type: functional; set-up: concentration or dose not given beside the values
[18] = test system: K562; experiment: Induction of apoptosis in human K562 cells assessed as total necrotic cells by Annexin V-FITC/propidium iodide staining based flow cytometry (reference value: 0.23%); assay type: functional
[19] = test system: K562; experiment: Induction of apoptosis in human K562 cells assessed as total late apoptotic cells by Annexin V-FITC/propidium iodide staining based flow cytometry (reference value: 0.77%); assay type: functional
[20] = test system: K562; experiment: Cell cycle arrest in human K562 cells assessed as accumulation at G0/G1 phase at IC50 after 72 hrs by propidium iodide staining based flow cytometry (reference value: 38.48%); assay type: functional
[21] = test system: K562; experiment: Cell cycle arrest in human K562 cells assessed as accumulation at G2/M phase at IC50 after 72 hrs by propidium iodide staining based flow cytometry (reference value: 19.01%); assay type: functional
[22] = test system: K562; experiment: Induction of apoptosis in human K562 cells assessed as increase in cleaved PARP expression level by Western blot analysis; assay type: functional, cell-based; method in brief: as §1
[23] = test system: K562; experiment: Cell cycle arrest in human K562 cells assessed as total cell levels at S phase at IC50 after 72 hrs by propidium iodide staining based flow cytometry (reference value: 36.49%); assay type: functional
[24] = test system: Raji; experiment: Cytotoxicity against human Raji cells assessed as reduction in cell viability after 72 hrs by MTT assay; assay type: functional, cell-based
[25] = test system: K562; experiment: Induction of apoptosis in human K562 cells assessed as specific apoptosis by Annexin V-FITC/propidium iodide staining based flow cytometry; assay type: functional; set-up: concentration or dose not given beside the values
[26] = test system: A549; experiment: Cytotoxicity against human A549 cells assessed as reduction in cell viability after 72 hrs by MTT assay; assay type: functional, cell-based; details: A549, 72 h
[27] = test system: K562; experiment: Induction of apoptosis in human K562 cells assessed as gated necrotic cells by Annexin V-FITC/propidium iodide staining based flow cytometry (reference value: 0.24%); assay type: functional
[28] = test system: K562; experiment: Induction of apoptosis in human K562 cells assessed as decrease in Bcl-2 expression level by Western blot analysis; assay type: functional, cell-based; method in brief: as §1
[29] = test system: K562; experiment: Cell cycle arrest in human K562 cells assessed as accumulation at sub G1 phase at IC50 after 72 hrs by propidium iodide staining based flow cytometry (reference value: 1.48%); assay type: functional
[30] = test system: K562; experiment: Induction of apoptosis in human K562 cells assessed as gated viable cells by Annexin V-FITC/propidium iodide staining based flow cytometry (reference value: 95.78%); assay type: functional
[31] = test system: K562; experiment: Induction of apoptosis in human K562 cells assessed as total early apoptotic cells by Annexin V-FITC/propidium iodide staining based flow cytometry (reference value: 3.07%); assay type: functional

Row | Structure (SMILES) | IC50 [1] [µM] | Activity [3] [%] | Activity [4] [%] | Activity [5] [%] | Activity [6] [%] | IC50 [7] [µM] | IC50 [8] [µM] | Activity [9] [%] | IC50 [10] [µM] | Activity [11] | IC50 [12] [µM] | Activity [13] [%] | IC50 [14] [µM] | Activity [15] [%] | IC50 [16] [µM] | Activity [17] [%] | Activity [18] [%] | Activity [19] [%] | Activity [20] [%] | Activity [21] [%] | further results
1 | O=C1C=C[C@]2(C[C@H](OC(=O)/C=C/c3ccccc3)[C@H](c3ccccc3)O2)O1 | 5.63 | 12.29 | 4.73 | 17.87 | 15.25 | 3.41 | 5.23 | 29.57 | > 100 | Active | 4.62 | 38.09 | 14.5 | 67.26 | 5.34 | 1.97 | 1.67 | 12.17 | 21.01 | 35.21 | Activity [2]: inactive; Activity [22]: inactive; Activity [23]: 31.69%; IC50 [24]: 9.68 µM; Activity [25]: 81.79%; IC50 [26]: 1.02 µM; Activity [27]: 2.09%; Activity [28]: Active; Activity [29]: 5.69%; Activity [30]: 15.4%; Activity [31]: 53.67%
2 | O=C1C=C[C@@]2(C[C@H](OC(=O)/C=C/c3ccc(F)cc3)[C@H](c3ccccc3)O2)O1 | 4.63 | 70.05 | 3.69 | 34.22 | 1.51 | 1.02 | 7.54 | 26.5 | > 100 | inactive | 5.36 | 30.34 | 8.45 | 20.44 | 2.31 | 1.22 | 1.57 | 0.75 | 37.01 | 28.66 | Activity [2]: Active; Activity [22]: Active; Activity [23]: 28.54%; IC50 [24]: 5.37 µM; Activity [25]: 18.71%; IC50 [26]: 1.17 µM; Activity [27]: 2.81%; Activity [28]: Active; Activity [29]: 3.99%; Activity [30]: 75.24%; Activity [31]: 10%
3 | O=C1C=C[C@]2(C[C@H](O)[C@H](c3ccccc3)O2)O1 | 1.01 | 74.8 | 0.6 | 11.56 | 8.1 | 6.11 | 45.1 | 51.44 | > 100 | Active | 1.21 | 17.17 | 35.4 | 3.35 | 11 | 2.84 | 1.07 | 6.94 | 15.18 | 66.56 | Activity [23]: 13.07%; IC50 [24]: 8.84 µM; Activity [25]: 7.78%; IC50 [26]: 35.2 µM; Activity [27]: 1.25%; Activity [28]: Active; Activity [29]: 1.09%; Activity [30]: 87.3%; Activity [31]: 2.87%
4 | O=C1C=C[C@@]2(C[C@H](OC(=O)/C=C/c3ccccc3)[C@@H](c3ccccc3)O2)O1 | 87.6 | 2.12 | 54.83 | 21.87 | 4.67 | 5.61 | 3.45 | 5.03 | > 100 | Active | 20.5 | 14.63 | 0.58 | 82.46 | 0.58 | 4.12 | 0.02 | 3.48 | 23.1 | 5.34 | Activity [23]: 13.85%; IC50 [24]: 2.38 µM; Activity [25]: 86.01%; IC50 [26]: 28.1 µM; Activity [27]: 0.03%; Activity [28]: Active; Activity [29]: 56.93%; Activity [30]: 12.84%; Activity [31]: 68.98%
5 | O=C1C=C[C@]2(C[C@H](OC(=O)/C=C/c3ccc(F)cc3)[C@@H](c3ccccc3)O2)O1 | 15.6 | 81.7 | 1.87 | 37.36 | 1.85 | 24.1 | > 100 | 27.34 | > 100 | Active | 8.45 | 28.31 | 6.12 | 9.86 | 9.65 | 3.28 | 0.78 | 1.73 | 40.27 | 29.4 | Activity [23]: 26.82%; IC50 [24]: 34.1 µM; Activity [25]: 8.05%; IC50 [26]: > 100 µM; Activity [27]: 0.83%; Activity [28]: inactive; Activity [29]: 2.02%; Activity [30]: 87.45%; Activity [31]: 9.21%
6 | O=C1C=C[C@@]2(C[C@H](O)[C@@H](c3ccccc3)O2)O1 | 0.34 | 24.92 | 0.94 | 29.6 | 11.28 | 1.02 | > 100 | 18.07 | > 100 | Active | 0.54 | 35.2 | 2.12 | 3.97 | 3.57 | 4.8 | 2.81 | 3.69 | 39.26 | 24.28 | Activity [23]: 26.52%; IC50 [24]: 5.97 µM; Activity [25]: 11.74%; IC50 [26]: 21.3 µM; Activity [27]: 8.59%; Activity [28]: inactive; Activity [29]: 1.26%; Activity [30]: 76.16%; Activity [31]: 1.3%
7 | O=C1C=C[C@@]2(C[C@H](O)[C@H](c3ccccc3)O2)O1 | 0.96 | 20.34 | 0.87 | 15.11 | 7.48 | 0.19 | > 100 | 13.99 | > 100 | Active | 0.54 | 52.34 | 4.61 | 6.15 | 1.97 | 0.67 | 1.15 | 1.86 | 28.98 | 17.58 | Activity [23]: 50.77%; IC50 [24]: 2.69 µM; Activity [25]: 10.05%; IC50 [26]: 31.4 µM; Activity [27]: 4.62%; Activity [28]: Active; Activity [29]: 1.1%; Activity [30]: 81.75%; Activity [31]: 1.53%

Reference: ChEMBL document CHEMBL4033643, “Synthesis and in vitro antitumour activity of crassalactone D, its stereoisomers and novel cinnamic ester derivatives” (Eur J Med Chem, 2017)
